The values that follow come from PMC6589821 (Bioorganic & medicinal chemistry, 2019).

The subject of one series is p160 Gag-Pol. The following applies: earlier work; cited from earlier work.
The test system of the next series is pseudotyped HIV. The following applies: earlier work; cited from earlier work.
The next series concerns HIV-1 AD.MDR01. The following applies: patient-derived strain; cited from earlier work.
Series [1] relates to HIV-1 FSS RNA. In words: SPR binding to immobilised HIV-1 FSS RNA. As to conditions: for ka / kd: SPR, 1:1 Langmuir fit, average of four curves. In general terms: SPR reads the build-up and loss of mass on a sensor chip optically.
Another series deals with HIV IIIB. The following applies: earlier work; cited from earlier work.
The subject of the next series is HEK293FT cells. The series is described as follows: WST-1 cytotoxicity assay. The series is classed as cell-based. As to conditions: 24 hours. In general terms: Tetrazolium dyes change colour on reduction, which living cells bring about.
Series [2] relates to HIV-1 FSS RNA. The series is described as follows: Competitive SPR assay with excess yeast tRNA in solution. The class given is binding. A digest of the protocol: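 Streptavidin was coupled by EDC/NHS onto a CM5 chip, then ethanolamine-blocked; about 2000 RU of biotinylated HIV-1 FSS RNA (refolded 3 min at 75 °C in HBS, pH 7.4) was captured on one flow cell. Analyte was injected with or without excess bulk yeast tRNA at 80 μL/min for 1 min in HBS. At least two injections per condition.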

Another series deals with IRF5 RNA. In words: Competition dialysis, IRF5 mRNA hairpin. The series is classed as binding, human. The following applies: 2.0 μM compound, 2.5 μM RNA, 36 hours. A digest of the protocol:
(§1)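 RNA hairpins refolded at 2.5 μM in PBS with 1 mM EDTA (3 min 25 °C, 3 min 90 °C, 5 min 27 °C). Duplicate dialysis tubes (MWCO 3500) of RNA, plus an RNA-free control, dialysed 36 h against 2.0 μM test compound in PBS. Bound compound released with 1% Triton X-100 (final). Total compound per tube quantified by HPLC against a calibration curve.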

For series [3], the system named is HIV-1 FSS RNA. The series is described as follows: Competition dialysis, HIV-1 FSS hairpin. The series is classed as binding. The following applies: 2.0 μM compound, 2.5 μM RNA, 36 hours, 8 competing human hairpins. In short, it runs like this: as §1
The test system of series [4] is hairpin derived from BDNF. In words: Competition dialysis, BDNF mRNA hairpin. The series is classed as binding, human. The following applies: 2.0 μM compound, 2.5 μM RNA, 36 hours. A digest of the protocol: as §1

“Also recorded” adds a separate entry of the source.

Take `CCc1nc2cc3ccccc3cc2cc1C(=O)N[C@@H](C/C=C\C[C@H](NC(=O)c1cc2cc3ccccc3cc2nc1CC)C(=O)N1CCC[C@H]1C(=O)N[C@@H](Cc1ccccc1)C(=O)NCCCN)C(=O)N1CCC[C@H]1C(=O)N[C@@H](Cc1ccccc1)C(=O)NCCCN` [Compound 2]: the “p160 Gag-Pol level in virus (Western blot)” value in the series with p160 Gag-Pol is given as “concentration-dependent increases in p160 Gag-Pol”. Also, in the series on pseudotyped HIV, the “effect on pseudotyped HIV” value was “inhibited both production and infectivity”.

For `CCc1nc2cc3ccccc3cc2cc1C(=O)N(C)[C@@H](CCn1cc(C[C@@H](C(=O)N2CCC[C@H]2C(=O)N(C)[C@@H](Cc2ccccc2)C(=O)NCCCN)N(C)C(=O)c2cc3cc4ccccc4cc3nc2CC)nn1)C(=O)N1CCC[C@H]1C(=O)N(C)[C@@H](Cc1ccccc1)C(=O)NCCCN` [Compound 3], the “inhibition of multidrug resistant strain” value with HIV-1 AD.MDR01 is on record as “inhibited”. In the series with HIV-1 FSS RNA [1], this compound yielded a ka of 190000 M⁻¹ s⁻¹ and a kd of 0.003 s⁻¹. Besides, the “p160 Gag-Pol level in virus (Western blot)” value in the series on p160 Gag-Pol is given as “concentration-dependent increases in p160 Gag-Pol”. Also, the “effect on pseudotyped HIV” value in the series on pseudotyped HIV is “inhibited both production and infectivity”. In addition, the “inhibition of laboratory strain HIV-1 IIIB” value in the series with HIV IIIB was “inhibited”.

For the compound `CCc1nc2ccccc2cc1C(=O)N(C)[C@@H](CCn1cc(C[C@@H](C(=O)N2CCC[C@H]2C(=O)N(C)[C@@H](Cc2ccccc2)C(=O)NCCCN)N(C)C(=O)c2cc3ccccc3nc2CC)nn1)C(=O)N1CCC[C@H]1C(=O)N(C)[C@@H](Cc1ccccc1)C(=O)NCCCN` [Compound 4], the “effect on cellular metabolism (WST-1)” value in the series on HEK293FT cells is on record as “significant effects below a concentration of 40 micromolar”. In the series on HIV-1 FSS RNA [1], the ka worked out at 64900 M⁻¹ s⁻¹ and the kd amounted to 0.0237 s⁻¹.

In the series with HIV-1 FSS RNA [1], `CCc1nc2ccccc2cc1C(=O)N(C)[C@@H](CCn1cc(C[C@@H](C(=O)N2C[C@H](O)C[C@H]2C(=O)N(C)[C@@H](Cc2ccccc2)C(=O)NCCCN)N(C)C(=O)c2cc3ccccc3nc2CC)nn1)C(=O)N1C[C@H](O)C[C@H]1C(=O)N(C)[C@@H](Cc1ccccc1)C(=O)NCCCN` [Compound 5] gave a ka of 14900 M⁻¹ s⁻¹ and a kd of 0.0068 s⁻¹.

Take `CN(C(=O)c1cnc2ccccc2c1)[C@@H](CCn1cc(C[C@@H](C(=O)N2CCC[C@H]2C(=O)N(C)[C@@H](Cc2ccccc2)C(=O)NCCCN)N(C)C(=O)c2cnc3ccccc3c2)nn1)C(=O)N1CCC[C@H]1C(=O)N(C)[C@@H](Cc1ccccc1)C(=O)NCCCN` [Compound 6]: the “change of binding constant with versus without excess tRNA” value with HIV-1 FSS RNA [2] (SPR traces with and without excess tRNA) is reported as “within statistical error; also recorded: little impact on binding”. The “fold lower affinity for the FSS than compound 3” value with HIV-1 FSS RNA [1] (KD ratio versus 3) is 4 fold. In the series on HIV-1 FSS RNA [1], this compound showed a ka of 56600 M⁻¹ s⁻¹ and a kd of 0.00226 s⁻¹. The “binding in competition dialysis” value in the series on IRF5 RNA is “appreciably bound”. For the same compound, the “binding among hairpins in competition dialysis” value with HIV-1 FSS RNA [3] is on record as “preferentially binds to HIV-1 FSS”. Moreover, the “binding in competition dialysis” value in series [4] is given as “appreciably bound”.

In the series on HIV-1 FSS RNA [1], `CN(C(=O)c1cnc2ccccc2c1)[C@@H](CCn1cc(C[C@@H](C(=O)N2C[C@H](O)C[C@H]2C(=O)N(C)[C@@H](Cc2ccccc2)C(=O)NCCCN)N(C)C(=O)c2cnc3ccccc3c2)nn1)C(=O)N1C[C@H](O)C[C@H]1C(=O)N(C)[C@@H](Cc1ccccc1)C(=O)NCCCN` [Compound 7] yielded a ka of 67400 M⁻¹ s⁻¹ and a kd of 0.00542 s⁻¹.

As for `CCc1nc2ccccc2cc1C(=O)N(C)[C@@H](CCn1cc(C[C@@H](C(=O)N2CCC[C@H]2C(=O)N(C)[C@@H](Cc2ccccc2)C(N)=O)N(C)C(=O)c2cc3ccccc3nc2CC)nn1)C(=O)N1CCC[C@H]1C(=O)N(C)[C@@H](Cc1ccccc1)C(N)=O` [Compound 8], in the series on HIV-1 FSS RNA [1], the ka worked out at 1690 M⁻¹ s⁻¹ and the kd was 0.0207 s⁻¹.

For `CN(C(=O)c1cnc2ccccc2c1)[C@@H](CCn1cc(C[C@@H](C(=O)N2C[C@H](O)C[C@H]2C(=O)N(C)[C@@H](Cc2ccccc2)C(N)=O)N(C)C(=O)c2cnc3ccccc3c2)nn1)C(=O)N1C[C@H](O)C[C@H]1C(=O)N(C)[C@@H](Cc1ccccc1)C(N)=O` [Compound 10], the “fold difference in KD between 10 and 6” value with HIV-1 FSS RNA [1] (KD ratio 10 versus 6) is 23 fold. In addition, in the series with HIV-1 FSS RNA [1], the ka worked out at 4090 M⁻¹ s⁻¹ and the kd came out at 0.00541 s⁻¹.

`NC[C@@H]1O[C@H](O[C@H]2[C@@H](O)[C@H](O[C@@H]3[C@@H](O)[C@H](N)C[C@H](N)[C@H]3O[C@H]3O[C@H](CN)[C@@H](O)[C@H](O)[C@H]3N)O[C@@H]2CO)[C@H](N)[C@@H](O)[C@@H]1O` [Neomycin, neomycin, reference compound]: the “SPR signal for HIV-1 FSS binding with tRNA” value in the series with HIV-1 FSS RNA [2] (30 μM tRNA, 3-fold excess relative to neomycin) was “completely ablated”.
